Calls of active or inactive are those of the source. The rule behind the calls is not given here.
Legend:
MCF7 = test: Antiproliferative activity against human MCF7 cells assessed as reduction in cell viability after 72 hrs by alamar blue assay; assay type: functional, cell-based; conditions: MCF7, 72 h
Summary of the method: (§1)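 Cells seeded at 5 x 10^3/well (MCF-7) or 1 x 10^4/well (HT-29, HEK-293T) and treated after 24 h with serial dilutions (0.001-100 µM) in 1% v/v ethanol vehicle. Alamar Blue 10% v/v added at 72 h, then 3-5 h at 37 °C in the dark; fluorescence ex 530/em 590 nm. Viability relative to vehicle; IC50 from dose-response curves; mean of three experiments in triplicate.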

HT-29 [1] = test: Antiproliferative activity against human HT-29 cells assessed as reduction in cell viability after 72 hrs by alamar blue assay; assay type: functional, cell-based; conditions: HT-29, 72 h; summary of the method: as §1
[2] = Selectivity index, ratio of IC50 for human MCF7 cells to IC50 for human HT-29 cells assessed as reduction in cell viability after 72 hrs by alamar blue assay; assay type: functional
[3] = Half life of the compound in phosphate buffer at pH 7.4 by HPLC analysis; assay type: physicochemical
Summary of the method: (§2)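 Compound stock was 1 mg/mL in mobile phase; 30 µL was diluted into 1 mL phosphate buffer (pH 4, 7.4 or 9) and held at 37 °C. Samples were taken at 0, 5, 30 and 60 min, then hourly to 24 h. Analysis was reverse-phase C18 HPLC with acetonitrile/water mobile phase at 1 mL/min and detection at 254 nm.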

[4] = Half life of the compound in phosphate buffer at pH 9 by HPLC analysis; assay type: physicochemical; summary of the method: as §2
[5] = Half life of the compound in phosphate buffer at pH 4 by HPLC analysis; assay type: physicochemical; summary of the method: as §2
Bos taurus = species on record: Bos taurus; test: Inhibition of bovine brain tubulin polymerization at 10 uM measured at 30 sec interval for 30 mins in presence of GTP by turbidimetry-based spectrophotometric method
HT-29 [6] = test: Antiangiogenic activity in human HT29 cells assessed as reduction in IL-1alpha secretion at 5 uM after 24 hrs by ELISA; assay type: functional, cell-based
Summary of the method: (§3)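 HT-29 cells at 5 x 10^4 per well, cultured 24 h and then exposed to 5 µM compound. Conditioned medium collected on ice and stored at -80 °C. Cytokines and angiogenic, vascular-injury and chemokine factors measured by multiplex panels with overnight supernatant incubation (Angiogenesis Panel 1 and Vascular Injury Panel 2 same day). Medium undiluted except 1:4 for Vascular Injury Panel 2. Secretion normalised to lysate protein by BCA.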

HT-29 [7] = test: Antiangiogenic activity in human HT29 cells assessed as reduction in IL-1beta secretion at 5 uM after 24 hrs by ELISA; assay type: functional, cell-based; summary of the method: as §3
HT-29 [8] = test: Antiangiogenic activity in human HT29 cells assessed as reduction in VEGF secretion at 5 uM after 24 hrs by ELISA; assay type: functional, cell-based; summary of the method: as §3
HT-29 [9] = test: Antiangiogenic activity in human HT-29 cells assessed as increase in IL-1RA secretion at 5 uM after 24 hrs by ELISA; assay type: functional, cell-based; summary of the method: as §3

## COc1ccc([C@H]2[C@H](N)C(=O)N2c2cc(OC)c(OC)c(OC)c2)cc1F
MCF7
  IC50: 483 nM
HT-29 [1]
  IC50: 238 nM
[2]
  Ratio IC50: 2.03

## COc1ccc([C@H]2[C@H](Oc3ccccc3)C(=O)N2c2cc(OC)c(OC)c(OC)c2)cc1Cl
MCF7
  IC50: 430 nM
HT-29 [1]
  IC50: 314 nM
[2]
  Ratio IC50: 1.37
[3]
  half-life: > 900 min
[4]
  half-life: > 900 min
[5]
  half-life: > 900 min

## COc1ccc([C@H]2[C@H](Oc3ccccc3)C(=O)N2c2cc(OC)c(OC)c(OC)c2)cc1I
MCF7
  IC50: 208 nM
HT-29 [1]
  IC50: 232 nM
[2]
  Ratio IC50: 0.9

## COc1ccc([C@H]2[C@H](O)C(=O)N2c2cc(OC)c(OC)c(OC)c2)cc1Cl
MCF7
  IC50: 12 nM
HT-29 [1]
  IC50: 18 nM
[2]
  Ratio IC50: 0.67
Bos taurus
  inhibition: Active

## C=C[C@@H]1C(=O)N(c2cc(OC)c(OC)c(OC)c2)[C@H]1c1ccc(OC)c(I)c1
MCF7
  IC50: 215 nM
HT-29 [1]
  IC50: 306 nM
[2]
  Ratio IC50: 0.7

## COc1ccc([C@@H]2N(c3cc(OC)c(OC)c(OC)c3)C(=O)C2(Cl)Cl)cc1Br
MCF7
  IC50: 1120 nM
HT-29 [1]
  IC50: 1540 nM
[2]
  Ratio IC50: 0.73

## COc1ccc([C@H]2[C@H](Cl)C(=O)N2c2cc(OC)c(OC)c(OC)c2)cc1I
MCF7
  IC50: 421 nM
HT-29 [1]
  IC50: 190 nM
[2]
  Ratio IC50: 2.22

## COc1ccc([C@H]2[C@H](O)C(=O)N2c2cc(OC)c(OC)c(OC)c2)cc1I
MCF7
  IC50: 100 nM
HT-29 [1]
  IC50: 21 nM
[2]
  Ratio IC50: 4.77

## C=C(C)[C@@H]1C(=O)N(c2cc(OC)c(OC)c(OC)c2)[C@H]1c1ccc(OC)c(I)c1
MCF7
  IC50: 1350 nM
HT-29 [1]
  IC50: 1050 nM
[2]
  Ratio IC50: 1.29

## COc1ccc([C@H]2[C@H](Cl)C(=O)N2c2cc(OC)c(OC)c(OC)c2)cc1Cl
MCF7
  IC50: 91 nM
HT-29 [1]
  IC50: 144 nM
[2]
  Ratio IC50: 0.63

## COc1ccc([C@H]2CC(=O)N2c2cc(OC)c(OC)c(OC)c2)cc1C
MCF7
  IC50: 317 nM
HT-29 [1]
  IC50: 189 nM
[2]
  Ratio IC50: 1.68

## C=C[C@@H]1C(=O)N(c2cc(OC)c(OC)c(OC)c2)[C@H]1c1ccc(OC)c(Cl)c1
MCF7
  IC50: 120 nM
HT-29 [1]
  IC50: 293 nM
[2]
  Ratio IC50: 0.41

## COc1ccc([C@H]2[C@H](Oc3ccccc3)C(=O)N2c2cc(OC)c(OC)c(OC)c2)cc1Br
MCF7
  IC50: 818 nM
HT-29 [1]
  IC50: 577 nM
[2]
  Ratio IC50: 1.42

## COc1ccc([C@H]2[C@H](c3ccccc3)C(=O)N2c2cc(OC)c(OC)c(OC)c2)cc1Br
MCF7
  IC50: 651 nM
HT-29 [1]
  IC50: 325 nM
[2]
  Ratio IC50: 2

## COc1ccc([C@H]2[C@H](O)C(=O)N2c2cc(OC)c(OC)c(OC)c2)cc1Br
MCF7
  IC50: 44 nM
HT-29 [1]
  IC50: 9 nM
[2]
  Ratio IC50: 4.89
Bos taurus
  inhibition: Active

## C=C(C)[C@@H]1C(=O)N(c2cc(OC)c(OC)c(OC)c2)[C@H]1c1ccc(OC)c(Cl)c1
MCF7
  IC50: 270 nM
HT-29 [1]
  IC50: 480 nM
[2]
  Ratio IC50: 0.56

## COc1ccc([C@H]2[C@H](Oc3ccccc3)C(=O)N2c2cc(OC)c(OC)c(OC)c2)cc1F (relative stereo)
MCF7
  IC50: 73 nM
HT-29 [1]
  IC50: 155 nM
[2]
  Ratio IC50: 0.47

## COc1ccc([C@H]2[C@H](c3ccccc3)C(=O)N2c2cc(OC)c(OC)c(OC)c2)cc1O
MCF7
  IC50: 4 nM
HT-29 [1]
  IC50: 430 nM
[2]
  Ratio IC50: 0.01
HT-29 [6]
  Activity: inactive
HT-29 [7]
  Activity: inactive
HT-29 [8]
  Activity: inactive
HT-29 [9]
  Activity: Active

## COc1ccc([C@H]2[C@H](Oc3ccccc3)C(=O)N2c2cc(OC)c(OC)c(OC)c2)cc1C
MCF7
  IC50: 2240 nM
HT-29 [1]
  IC50: 313 nM
[2]
  Ratio IC50: 7.14

## COc1ccc([C@@H]2N(c3cc(OC)c(OC)c(OC)c3)C(=O)C2(Cl)Cl)cc1C
MCF7
  IC50: 747 nM
HT-29 [1]
  IC50: 319 nM
[2]
  Ratio IC50: 2.34

## COc1ccc([C@H]2[C@H](Cl)C(=O)N2c2cc(OC)c(OC)c(OC)c2)cc1C
MCF7
  IC50: 433 nM
HT-29 [1]
  IC50: 222 nM
[2]
  Ratio IC50: 1.95

## COc1ccc([C@H]2CC(=O)N2c2cc(OC)c(OC)c(OC)c2)cc1Cl
MCF7
  IC50: 140 nM
HT-29 [1]
  IC50: 154 nM
[2]
  Ratio IC50: 0.91

## COc1ccc([C@@H]2N(c3cc(OC)c(OC)c(OC)c3)C(=O)C2(Cl)Cl)cc1Cl
MCF7
  IC50: 140 nM
HT-29 [1]
  IC50: 154 nM
[2]
  Ratio IC50: 0.91

## COc1ccc([C@H]2CC(=O)N2c2cc(OC)c(OC)c(OC)c2)cc1I
MCF7
  IC50: 821 nM
HT-29 [1]
  IC50: 260 nM
[2]
  Ratio IC50: 3.16

## COc1ccc([C@H]2[C@H](c3ccccc3)C(=O)N2c2cc(OC)c(OC)c(OC)c2)cc1
MCF7
  IC50: 15 nM
HT-29 [1]
  IC50: 22 nM
[2]
  Ratio IC50: 0.68

## COc1ccc([C@H]2[C@H](Cl)C(=O)N2c2cc(OC)c(OC)c(OC)c2)cc1F
MCF7
  IC50: 40 nM
HT-29 [1]
  IC50: 15 nM

## COc1ccc([C@H]2[C@H](Cl)C(=O)N2c2cc(OC)c(OC)c(OC)c2)cc1Br
MCF7
  IC50: 603 nM
HT-29 [1]
  IC50: 194 nM
[2]
  Ratio IC50: 3.12

## C=C[C@@H]1C(=O)N(c2cc(OC)c(OC)c(OC)c2)[C@H]1c1ccc(OC)c(C)c1
MCF7
  IC50: 328 nM
HT-29 [1]
  IC50: 197 nM
[2]
  Ratio IC50: 1.67

## COc1ccc([C@H]2CC(=O)N2c2cc(OC)c(OC)c(OC)c2)cc1Br
MCF7
  IC50: 60 nM
HT-29 [1]
  IC50: 64 nM
[2]
  Ratio IC50: 0.94

## COc1ccc([C@@H]2N(c3cc(OC)c(OC)c(OC)c3)C(=O)C2(Cl)Cl)cc1F
MCF7
  IC50: 173 nM
HT-29 [1]
  IC50: 117 nM
[2]
  Ratio IC50: 1.48

## COc1ccc([C@H]2[C@H](c3ccccc3)C(=O)N2c2cc(OC)c(OC)c(OC)c2)cc1Cl
MCF7
  IC50: 230 nM
HT-29 [1]
  IC50: 24 nM
[2]
  Ratio IC50: 9.58

## C=C[C@@H]1C(=O)N(c2cc(OC)c(OC)c(OC)c2)[C@H]1c1ccc(OC)c(Br)c1
MCF7
  IC50: 88 nM
HT-29 [1]
  IC50: 91 nM
[2]
  Ratio IC50: 0.97

## C=C[C@@H]1C(=O)N(c2cc(OC)c(OC)c(OC)c2)[C@H]1c1ccc(OC)c(F)c1
MCF7
  IC50: 38 nM
HT-29 [1]
  IC50: 37 nM

## COc1ccc([C@H]2CC(=O)N2c2cc(OC)c(OC)c(OC)c2)cc1F
MCF7
  IC50: 22 nM
HT-29 [1]
  IC50: 15 nM
[2]
  Ratio IC50: 1.47
HT-29 [6]
  Activity: inactive
HT-29 [7]
  Activity: inactive
HT-29 [8]
  Activity: inactive
HT-29 [9]
  Activity: Active

## C=C(C)[C@@H]1C(=O)N(c2cc(OC)c(OC)c(OC)c2)[C@H]1c1ccc(OC)c(C)c1
MCF7
  IC50: 773 nM
HT-29 [1]
  IC50: 358 nM
[2]
  Ratio IC50: 2.16

## COc1ccc([C@H]2[C@H](c3ccccc3)C(=O)N2c2cc(OC)c(OC)c(OC)c2)cc1C
MCF7
  IC50: 462 nM
HT-29 [1]
  IC50: 153 nM
[2]
  Ratio IC50: 3.02

## C=C(C)[C@@H]1C(=O)N(c2cc(OC)c(OC)c(OC)c2)[C@H]1c1ccc(OC)c(F)c1
MCF7
  IC50: 323 nM
HT-29 [1]
  IC50: 678 nM
[2]
  Ratio IC50: 0.48

## C=C(C)[C@@H]1C(=O)N(c2cc(OC)c(OC)c(OC)c2)[C@H]1c1ccc(OC)c(Br)c1
MCF7
  IC50: 284 nM
HT-29 [1]
  IC50: 333 nM
[2]
  Ratio IC50: 0.83

## COc1ccc([C@@H]2N(c3cc(OC)c(OC)c(OC)c3)C(=O)C2(Cl)Cl)cc1I
MCF7
  IC50: 885 nM
HT-29 [1]
  IC50: 251 nM
[2]
  Ratio IC50: 3.53
